Results taken from ChEMBL document CHEMBL1154616, “Synthesis and antitumor activity studies of some new fused 1,2,4-triazole derivatives carrying 2,4-dichloro-5-fluorophenyl moiety” (Eur J Med Chem, 2009).

Columns and labels:
COLO 205 = assay: Anticancer activity against human COLO205 cells after 48 hrs by sulforhodamine B assay; assay type: functional; settings: COLO 205, 48 h
Procedure, shortened: (§1)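 Full 60-cell-line panel, compounds tested over a five-log dose range. Cells are preincubated on microtiter plates, the agent is added, and cultures run 48 h. The end point is sulphorhodamine B protein staining. GI50 is taken as the concentration giving 50% growth inhibition relative to untreated control cells.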

NCI-H322M = assay: Anticancer activity against human NCI-H322M cells after 48 hrs by sulforhodamine B assay; assay type: functional; procedure, shortened: as §1
KM12 = assay: Anticancer activity against human KM12 cells after 48 hrs by sulforhodamine B assay; assay type: functional; settings: KM12, 48 h; procedure, shortened: as §1
SF-268 [1] = assay: Anticancer activity against human SF268 cells after 48 hrs by sulforhodamine B assay; assay type: functional; settings: SF-268, 48 h; procedure, shortened: as §1
OVCAR-3 = assay: Anticancer activity against human OVCAR-3 cells after 48 hrs by sulforhodamine B assay; assay type: functional; settings: OVCAR-3, 48 h; procedure, shortened: as §1
IGROV-1 = assay: Anticancer activity against human IGROV1 cells after 48 hrs by sulforhodamine B assay; assay type: functional; settings: IGROV-1, 48 h; procedure, shortened: as §1
LOX IMVI = assay: Anticancer activity against human LOXIMVI cells after 48 hrs by sulforhodamine B assay; assay type: functional; procedure, shortened: as §1
SF-268 [2] = assay: Anticancer activity against human SF268 cells assessed as cell growth at 100 uM after 48 hrs by sulforhodamine B assay relative to control; assay type: functional; settings: SF-268, 48 h, read-out: Activity
Procedure, shortened: (§2)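 Three-cell-line prescreen (NCI-H460 lung, MCF7 breast, SF 268 CNS), each preincubated on microtiter plates. The agent is added at a single concentration and cultures are incubated 48 h. Growth is read by sulphorhodamine B protein staining and reported as percent growth of treated versus untreated control cells; negative values indicate cell kill.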

EKVX = assay: Anticancer activity against human EKVX cells after 48 hrs by sulforhodamine B assay; assay type: functional; procedure, shortened: as §1
M14 = assay: Anticancer activity against human M14 cells after 48 hrs by sulforhodamine B assay; assay type: functional; settings: M14, 48 h; procedure, shortened: as §1
DU-145 = assay: Anticancer activity against human DU145 cells after 48 hrs by sulforhodamine B assay; assay type: functional; settings: DU-145, 48 h; procedure, shortened: as §1
NCI-H522 = assay: Anticancer activity against human NCI-H522 cells after 48 hrs by sulforhodamine B assay; assay type: functional; settings: NCI-H522, 48 h; procedure, shortened: as §1
T47D = assay: Anticancer activity against human T47D cells after 48 hrs by sulforhodamine B assay; assay type: functional
Procedure, shortened: (§3)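 Cells from the 60-line full panel are preincubated on microtiter plates, then treated across a five-log dose range for 48 h. Growth is read with the protein-binding dye sulforhodamine B. GI50 is the concentration giving 50% growth inhibition relative to untreated control cells.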

K562 = assay: Anticancer activity against human K562 cells after 48 hrs by sulforhodamine B assay; assay type: functional; settings: K562, 48 h; procedure, shortened: as §1
Malme-3M = assay: Anticancer activity against human MALME-3M cells after 48 hrs by sulforhodamine B assay; assay type: functional; procedure, shortened: as §1
ACHN = assay: Anticancer activity against human ACHN cells after 48 hrs by sulforhodamine B assay; assay type: functional; procedure, shortened: as §1
BT-549 = assay: Anticancer activity against human BT549 cells after 48 hrs by sulforhodamine B assay; assay type: functional; settings: BT-549, 48 h; procedure, shortened: as §1
CAKI-1 = assay: Anticancer activity against human Caki1 cells after 48 hrs by sulforhodamine B assay; assay type: functional; settings: CAKI-1, 48 h; procedure, shortened: as §1
SK-MEL-28 = assay: Anticancer activity against human SK-MEL-28 cells after 48 hrs by sulforhodamine B assay; assay type: functional; settings: SK-MEL-28, 48 h; procedure, shortened: as §1
SNB-75 = assay: Anticancer activity against human SNB75 cells after 48 hrs by sulforhodamine B assay; assay type: functional; settings: SNB-75, 48 h; procedure, shortened: as §3
MCF7 [3] = assay: Anticancer activity against human MCF7 cells after 48 hrs by sulforhodamine B assay; assay type: functional; settings: MCF7, 48 h; procedure, shortened: as §1
MDA-MB-231 = assay: Anticancer activity against human MDA-MB-231 cells after 48 hrs by sulforhodamine B assay; assay type: functional; settings: MDA-MB-231, 48 h; procedure, shortened: as §1
SW-620 = assay: Anticancer activity against human SW620 cells after 48 hrs by sulforhodamine B assay; assay type: functional; settings: SW-620, 48 h; procedure, shortened: as §3
SF-295 = assay: Anticancer activity against human SF295 cells after 48 hrs by sulforhodamine B assay; assay type: functional; settings: SF-295, 48 h; procedure, shortened: as §1
SK-OV-3 = assay: Anticancer activity against human SKOV3 cells after 48 hrs by sulforhodamine B assay; assay type: functional; settings: SK-OV-3, 48 h; procedure, shortened: as §1
UO-31 = assay: Anticancer activity against human UO31 cells after 48 hrs by sulforhodamine B assay; assay type: functional; settings: UO-31, 48 h; procedure, shortened: as §3
HOP-62 = assay: Anticancer activity against human HOP62 cells after 48 hrs by sulforhodamine B assay; assay type: functional; settings: HOP-62, 48 h; procedure, shortened: as §1
[4] = Acute toxicity in orally dosed Swiss albino mouse after 24 hrs; assay type: organism-based; settings: in vivo, po
Procedure, shortened: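 Male Swiss albino mice (Mus musculus); median lethal dose (LD50) determined after oral dosing, read at 24 h.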

NCI-H226 = assay: Anticancer activity against human NCI-H226 cells after 48 hrs by sulforhodamine B assay; assay type: functional; settings: NCI-H226, 48 h; procedure, shortened: as §1
RXF 393 = assay: Anticancer activity against human RXF393 cells after 48 hrs by sulforhodamine B assay; assay type: functional; settings: RXF 393, 48 h; procedure, shortened: as §1
786-0 = assay: Anticancer activity against human 786-0 cells after 48 hrs by sulforhodamine B assay; assay type: functional; settings: 786-0, 48 h; procedure, shortened: as §1
HCT-116 = assay: Anticancer activity against human HCT116 cells after 48 hrs by sulforhodamine B assay; assay type: functional; settings: HCT-116, 48 h; procedure, shortened: as §1
A549 = assay: Anticancer activity against human A549 cells after 48 hrs by sulforhodamine B assay; assay type: functional; settings: A549, 48 h; procedure, shortened: as §1
OVCAR-4 = assay: Anticancer activity against human OVCAR4 cells after 48 hrs by sulforhodamine B assay; assay type: functional; settings: OVCAR-4, 48 h; procedure, shortened: as §1
NCI-H23 = assay: Anticancer activity against human NCI-H23 cells after 48 hrs by sulforhodamine B assay; assay type: functional; settings: NCI-H23, 48 h; procedure, shortened: as §1
OVCAR-5 = assay: Anticancer activity against human OVCAR5 cells after 48 hrs by sulforhodamine B assay; assay type: functional; settings: OVCAR-5, 48 h; procedure, shortened: as §1
U-251 = assay: Anticancer activity against human U251 cells after 48 hrs by sulforhodamine B assay; assay type: functional; settings: U-251, 48 h; procedure, shortened: as §3
UACC-62 = assay: Anticancer activity against human UACC62 cells after 48 hrs by sulforhodamine B assay; assay type: functional; settings: UACC-62, 48 h; procedure, shortened: as §3
NCI-H460 [5] = assay: Anticancer activity against human NCI-H460 cells after 48 hrs by sulforhodamine B assay; assay type: functional; settings: NCI-H460, 48 h; procedure, shortened: as §1
NCI/ADR-RES = assay: Anticancer activity against human NCI/ADR-RES cells after 48 hrs by sulforhodamine B assay; assay type: functional; procedure, shortened: as §1
MCF7 [6] = assay: Anticancer activity against human MCF7 cells assessed as cell growth at 100 uM after 48 hrs by sulforhodamine B assay relative to control; assay type: functional; settings: MCF7, 48 h, read-out: Activity; procedure, shortened: as §2
HCT-15 = assay: Anticancer activity against human HCT15 cells after 48 hrs by sulforhodamine B assay; assay type: functional; settings: HCT-15, 48 h; procedure, shortened: as §1
SNB-19 = assay: Anticancer activity against human SNB19 cells after 48 hrs by sulforhodamine B assay; assay type: functional; settings: SNB-19, 48 h; procedure, shortened: as §1
UACC-257 = assay: Anticancer activity against human UACC257 cells after 48 hrs by sulforhodamine B assay; assay type: functional; settings: UACC-257, 48 h; procedure, shortened: as §3
NCI-H460 [7] = assay: Anticancer activity against human NCI-H460 cells assessed as cell growth at 100 uM after 48 hrs by sulforhodamine B assay relative to control; assay type: functional; settings: NCI-H460, 48 h, read-out: Activity; procedure, shortened: as §2
SN12C = assay: Anticancer activity against human SN12C cells after 48 hrs by sulforhodamine B assay; assay type: functional; procedure, shortened: as §1
PC-3 = assay: Anticancer activity against human PC3 cells after 48 hrs by sulforhodamine B assay; assay type: functional; settings: PC-3, 48 h; procedure, shortened: as §1
HT-29 = assay: Anticancer activity against human HT-29 cells after 48 hrs by sulforhodamine B assay; assay type: functional; settings: HT-29, 48 h; procedure, shortened: as §1
A498 = assay: Anticancer activity against human A498 cells after 48 hrs by sulforhodamine B assay; assay type: functional; settings: A498, 48 h; procedure, shortened: as §1
HCC 2998 = assay: Anticancer activity against human HCC2998 cells after 48 hrs by sulforhodamine B assay; assay type: functional; settings: HCC 2998, 48 h; procedure, shortened: as §1
MOLT-4 = assay: Anticancer activity against human MOLT4 cells after 48 hrs by sulforhodamine B assay; assay type: functional; settings: MOLT-4, 48 h; procedure, shortened: as §1
OVCAR-8 = assay: Anticancer activity against human OVCAR8 cells after 48 hrs by sulforhodamine B assay; assay type: functional; settings: OVCAR-8, 48 h; procedure, shortened: as §1
MDA-MB-435 = assay: Anticancer activity against human MDA-MB-435 cells after 48 hrs by sulforhodamine B assay; assay type: functional; settings: MDA-MB-435, 48 h; procedure, shortened: as §1
HOP-92 = assay: Anticancer activity against human HOP92 cells after 48 hrs by sulforhodamine B assay; assay type: functional; settings: HOP-92, 48 h; procedure, shortened: as §1
TK-10 = assay: Anticancer activity against human TK10 cells after 48 hrs by sulforhodamine B assay; assay type: functional; settings: TK-10, 48 h; procedure, shortened: as §3

Fc1cc(-c2nnc3n2N=C(c2ccc(Cl)cc2)CS3)c(Cl)cc1Cl
GI50 (COLO 205): 7.09 µM | GI50 (NCI-H322M): 16.2 µM | GI50 (KM12): 8.08 µM | GI50 (SF-268 [1]): 13.2 µM | GI50 (OVCAR-3): 15.1 µM | GI50 (IGROV-1): 3.39 µM | GI50 (LOX IMVI): 1690 nM | growth at 100 µM (SF-268 [2]): 3% | GI50 (EKVX): 27.4 µM | GI50 (M14): 4.87 µM | GI50 (DU-145): 3.41 µM | GI50 (NCI-H522): 1800 nM | GI50 (T47D): 3.9 µM | GI50 (K562): 1690 nM | GI50 (Malme-3M): 2370 nM | GI50 (ACHN): 4.82 µM | GI50 (BT-549): 3.27 µM | GI50 (CAKI-1): 4.21 µM | GI50 (SK-MEL-28): 6.41 µM | GI50 (SNB-75): 3.37 µM | GI50 (MCF7 [3]): 6.24 µM | GI50 (MDA-MB-231): 10.8 µM | GI50 (SW-620): 1910 nM | GI50 (SF-295): 15.7 µM | GI50 (SK-OV-3): 25.4 µM | GI50 (UO-31): 1890 nM | GI50 (HOP-62): 20.1 µM | LD50 at 24 h [4]: 227 mg/kg | GI50 (NCI-H226): 18.1 µM | GI50 (RXF 393): 11.4 µM | GI50 (786-0): 2080 nM | GI50 (HCT-116): 2360 nM | GI50 (A549): 18.3 µM | GI50 (OVCAR-4): 5.35 µM | GI50 (NCI-H23): 13.8 µM | GI50 (OVCAR-5): 10.6 µM | GI50 (U-251): 10.6 µM | GI50 (UACC-62): 3.63 µM | GI50 (NCI-H460 [5]): 19.1 µM | GI50 (NCI/ADR-RES): 3.12 µM | growth at 100 µM (MCF7 [6]): 3% | GI50 (HCT-15): 1860 nM | GI50 (SNB-19): 19.5 µM | GI50 (UACC-257): 15.7 µM | growth at 100 µM (NCI-H460 [7]): 3% | GI50 (SN12C): 3.6 µM | GI50 (PC-3): 18.7 µM | GI50 (HT-29): 4.6 µM | GI50 (A498): 21 µM | GI50 (HCC 2998): 13.6 µM | GI50 (MOLT-4): 1060 nM | GI50 (OVCAR-8): 14.8 µM | GI50 (MDA-MB-435): 4.55 µM | GI50 (HOP-92): 16.4 µM | GI50 (TK-10): 3.11 µM
